# Changes are numbered by the printed parent chain. The source made the active and inactive calls. The rule behind the calls is not given here.
# Assays:
# [1] = target: T1, Muscarinic acetylcholine receptor M1 (Homo sapiens) (UniProt P11229); test: Positive allosteric modulation at human muscarinic M1 receptor expressing CHO cells assessed as potentiation of acetylcholine-induced calcium mobilization by FLIPR assay; format: functional, cell-based
# T1 sequence (whole entry): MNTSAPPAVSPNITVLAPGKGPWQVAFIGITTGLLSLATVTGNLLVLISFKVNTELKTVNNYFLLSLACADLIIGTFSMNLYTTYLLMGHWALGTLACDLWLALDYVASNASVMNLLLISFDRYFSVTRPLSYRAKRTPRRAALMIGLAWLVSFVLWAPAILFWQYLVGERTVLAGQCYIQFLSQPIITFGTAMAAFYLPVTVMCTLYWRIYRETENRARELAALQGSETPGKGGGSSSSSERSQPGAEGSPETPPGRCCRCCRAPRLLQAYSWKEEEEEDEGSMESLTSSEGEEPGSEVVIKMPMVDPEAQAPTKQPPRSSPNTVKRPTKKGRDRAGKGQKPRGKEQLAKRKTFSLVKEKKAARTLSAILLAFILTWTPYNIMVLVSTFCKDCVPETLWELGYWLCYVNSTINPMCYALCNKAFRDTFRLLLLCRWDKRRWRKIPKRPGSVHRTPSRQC
# In short: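 CHO cells expressing human M1 receptor. Inflection point determined in the presence of an EC20 concentration of acetylcholine. Mean of at least two experiments; interassay variability ±30%.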
# [2] = tested on: Mus musculus; test: Antiamnesic activity against in contextual fear conditioning B6SJL mouse modle assessed as reversal of scopolamine-induced episodic memory deficit in at 10 mg/kg; format: functional, organism-based; parameters: dose 10 mg/kg
# In short: (§1)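 Contextual fear conditioning model of episodic memory in B6SJL mice; scopolamine-induced deficit; test agents given at 3, 10 and 30 mpk; read-out is reversal of the scopolamine deficit.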
# [3] = Plasma protein binding in rat; format: ADME, cell-free; conditions: read-out: PPB (converted)
# [4] = Plasma protein binding in human; format: ADME, cell-free; conditions: read-out: PPB (converted)
# [5] = Distribution coefficient, log D of the compound; format: physicochemical; conditions: octanol/water
# [6] = target: T1, Muscarinic acetylcholine receptor M1 (Homo sapiens); test: Positive allosteric modulation at human muscarinic M1 receptor expressing CHO cells assessed as potentiation of acetylcholine-induced calcium mobilization at 0.1 to 1 uM by FLIPR assay; format: functional, cell-based
# In short: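 Human M1-expressing CHO cells; calcium mobilization read-out. Acetylcholine dose–response curves run with modulator at rising concentrations from 0.1 to 1 μM; fold potentiation taken from the leftward shift of the curve.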
# [7] = tested on: Brain; test: Drug uptake in Sprague-Dawley rat brain at 10 mg/kg, po; format: ADME, organism-based; parameters: dose 10 mg/kg, route oral; conditions: in vivo, read-out: Drug uptake
# In short: (§2)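 Sprague-Dawley rats dosed orally at 10 mg/kg in 0.5% methocel. Drug levels measured by bioanalysis of plasma, brain and CSF; brain/plasma ratio derived from these. Interanimal variability under 20%.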
# [8] = tested on: Mus musculus; test: Antiamnesic activity against in contextual fear conditioning B6SJL mouse modle assessed as reversal of scopolamine-induced episodic memory deficit in at 3 mg/kg; format: functional, organism-based; parameters: dose 3 mg/kg; in short: as §1
# [9] = Ratio of drug uptake in CSF to fraction unbound in plasma in rat; format: ADME, cell-free
# In short: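 Sprague-Dawley rats, oral 10 mg/kg in 0.5% methocel. CSF level divided by unbound plasma level, with unbound plasma derived using rat plasma protein binding values.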
# [10] = tested on: Plasma; test: Plasma concentration in Sprague-Dawley rat at 10 mg/kg, po; format: ADME, organism-based; parameters: dose 10 mg/kg, route oral; conditions: in vivo; in short: as §2
# [11] = Drug uptake in Sprague-Dawley rat CSF at 10 mg/kg, po; format: ADME, organism-based, Cerebrospinal fluid; parameters: dose 10 mg/kg, route oral; conditions: in vivo, read-out: Drug uptake; in short: as §2
# [12] = Ratio of drug uptake in brain to plasma in Sprague-Dawley rat at 10 mg/kg, po; format: ADME, organism-based; parameters: dose 10 mg/kg, route oral; conditions: read-out: BPR; in short: as §2
# [13] = tested on: Plasma; test: Plasma concentration in B6SJL mouse at 30 mg/kg; format: ADME, organism-based; parameters: dose 30 mg/kg; conditions: in vivo
# In short: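 Plasma drug levels in B6SJL mice measured after 30 mpk dosing in the contextual fear conditioning study.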
# [14] = tested on: Mus musculus; test: Antiamnesic activity against in contextual fear conditioning B6SJL mouse modle assessed as reversal of scopolamine-induced episodic memory deficit in at 30 mg/kg; format: functional, organism-based; parameters: dose 30 mg/kg; in short: as §1
# [15] = Ratio of drug uptake in CSF to fraction unbound in plasma in wild type CF-1 mouse after 30 mins; format: ADME, cell-free; conditions: 0.5 h
# In short: (§3)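 CF-1 mice, wild type and P-gp knockout, were treated with the compound. Plasma and CSF were collected 30 minutes after treatment. The value is the CSF concentration divided by the unbound plasma concentration (CSF/U plasma ratio), reported separately for each genotype.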
# [16] = Ratio of drug uptake in CSF to fraction unbound in plasma in P-gp knock out CF-1 mouse after 30 mins; format: ADME, cell-free; conditions: 0.5 h; in short: as §3
# [17] = target: T2, Muscarinic acetylcholine receptor M1 (Rattus norvegicus) (UniProt P08482); test: Positive allosteric modulation at rat muscarinic M1 receptor
# T2 sequence (whole entry): T1 sequence (whole entry) with A5V, T254S, P309S, R320K, A337G, I413V
# [18] = target: Voltage-gated inwardly rectifying potassium channel KCNH2 (Homo sapiens, UniProt Q12809); test: Binding affinity to human ERG at <1 uM
# Chain of Voltage-gated inwardly rectifying potassium channel KCNH2 (Q12809 whole entry): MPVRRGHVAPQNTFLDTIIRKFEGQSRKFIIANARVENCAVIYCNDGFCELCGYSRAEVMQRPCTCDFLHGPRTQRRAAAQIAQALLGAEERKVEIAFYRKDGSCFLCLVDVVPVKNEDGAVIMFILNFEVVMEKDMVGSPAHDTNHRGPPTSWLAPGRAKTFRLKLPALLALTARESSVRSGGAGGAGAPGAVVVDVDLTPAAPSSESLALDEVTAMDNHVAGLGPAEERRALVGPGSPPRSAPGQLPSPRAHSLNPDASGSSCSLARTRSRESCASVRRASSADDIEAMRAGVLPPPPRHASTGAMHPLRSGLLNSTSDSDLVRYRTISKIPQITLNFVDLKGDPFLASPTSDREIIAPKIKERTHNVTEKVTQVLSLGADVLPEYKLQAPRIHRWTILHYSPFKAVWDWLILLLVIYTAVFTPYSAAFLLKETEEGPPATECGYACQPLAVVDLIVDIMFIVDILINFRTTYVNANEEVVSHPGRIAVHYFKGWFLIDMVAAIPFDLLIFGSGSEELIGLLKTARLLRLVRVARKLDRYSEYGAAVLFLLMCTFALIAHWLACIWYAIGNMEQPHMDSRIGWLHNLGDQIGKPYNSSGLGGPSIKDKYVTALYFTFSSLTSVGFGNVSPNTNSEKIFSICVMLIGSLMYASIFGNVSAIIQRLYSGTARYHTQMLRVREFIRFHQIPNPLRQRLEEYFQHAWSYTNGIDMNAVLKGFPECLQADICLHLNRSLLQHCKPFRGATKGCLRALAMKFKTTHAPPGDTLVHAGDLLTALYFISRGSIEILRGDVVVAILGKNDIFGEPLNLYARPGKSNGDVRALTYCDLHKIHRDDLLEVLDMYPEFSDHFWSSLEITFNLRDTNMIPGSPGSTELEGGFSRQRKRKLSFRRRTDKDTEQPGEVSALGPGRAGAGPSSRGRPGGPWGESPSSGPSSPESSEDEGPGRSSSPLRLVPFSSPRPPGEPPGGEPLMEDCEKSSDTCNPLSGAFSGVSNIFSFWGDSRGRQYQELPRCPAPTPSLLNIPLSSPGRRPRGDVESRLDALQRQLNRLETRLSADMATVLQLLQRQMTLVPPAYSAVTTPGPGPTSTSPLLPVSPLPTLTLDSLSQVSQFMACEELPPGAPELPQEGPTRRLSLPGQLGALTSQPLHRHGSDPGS
SMILES,IP [1] [µM],other results
O=C(O)c1cc(CN2CCc3cnccc3C2)c2ccccn2c1=O,0.9,–
O=C(O)c1cc(CN2CCC(c3cc[nH]n3)CC2)c2ccccn2c1=O,1.5,–
COC(=O)C1c2ccccc2CCN1Cc1cc(C(=O)O)c(=O)n2ccccc12 (stereo not drawn),1.7,–
O=C(O)c1cc(CN2CCC(c3ccc(Br)cc3)CC2)c2ccccn2c1=O,1.2,–
O=C(O)c1cc(CN2CCc3cc(-c4ccccc4)ccc3C2)c2ccccn2c1=O,0.56,–
O=C(O)c1cc(CN2CCC(n3ccnn3)CC2)c2ccccn2c1=O,1.7,–
O=C(O)c1cc(CN2CCC(c3cccc(F)c3)CC2)c2ccccn2c1=O,1.5,–
Cn1c(C2CCN(Cc3cc(C(=O)O)c(=O)n4ccccc34)CC2)nc2ccccc21,30,–
O=C(O)c1cc(CN2CCc3cc(Cl)ccc3C2)c2ccccn2c1=O,0.33,Activity [2]: inactive; fraction unbound [3]: 0.04; fraction unbound [4]: 0.02; logD [5]: 2.37; Activity [6]: Active; concentration [7]: 3690 nM; Activity [8]: inactive; Ratio [9]: 0.63; concentration [10]: 4240 nM; concentration [11]: 86 nM; Kp [12]: 0.86; concentration [13]: 16000 nM; Activity [14]: inactive
N#Cc1ccc(C2CCN(Cc3cc(C(=O)O)c(=O)n4ccccc34)CC2)cc1,1.3,–
O=C(O)c1cc(CN2CCC(n3ccnc3)CC2)c2ccccn2c1=O,1.9,–
COc1ccc(C2CCN(Cc3cc(C(=O)O)c(=O)n4ccccc34)CC2)cc1,4.3,–
O=C(O)c1cc(CN2CCC(c3cncnc3)CC2)c2ccccn2c1=O,7,–
Cc1ccc2c(c1)CCN(Cc1cc(C(=O)O)c(=O)n3ccccc13)C2,1.1,–
O=C(O)c1cc(CN2CCC(c3ccncc3)CC2)c2ccccn2c1=O,0.95,–
O=C(O)c1cc(CN2CCC(n3cnc4ccccc43)CC2)c2ccccn2c1=O,0.55,fraction unbound [3]: 0.24; fraction unbound [4]: 0.21; logD [5]: 0.92
O=C(O)c1cc(CN2CCC(c3ccc(F)nc3)CC2)c2ccccn2c1=O,2.1,–

SMILES,IP [1] [µM],other results
O=C(O)c1cc(CN2CCC(c3ncccn3)CC2)c2ccccn2c1=O,13,–
O=C(O)c1cc(CN2CCc3ccccc3C2c2ccccc2)c2ccccn2c1=O (stereo not drawn),0.56,–
CCOC(=O)C1CN(Cc2cc(C(=O)O)c(=O)n3ccccc23)Cc2ccccc21 (stereo not drawn),3.6,–
N#Cc1ccc2c(c1)CCN(Cc1cc(C(=O)O)c(=O)n3ccccc13)C2,0.61,–
O=C(O)c1cc(CN2CCc3ccncc3C2)c2ccccn2c1=O,1.7,–
O=C(O)c1cc(CN2CCc3cc(Br)ccc3C2)c2ccccn2c1=O,0.63,–
O=C(O)c1cc(CN2CCC(n3nnc4ccccc43)CC2)c2ccccn2c1=O,6,–
COc1ccc2c(c1)CCN(Cc1cc(C(=O)O)c(=O)n3ccccc13)C2,1.4,–
O=C(O)c1cc(CN2CCC(c3cnccn3)CC2)c2ccccn2c1=O,11,–
O=C(O)c1cc(CN2CCc3ccc(Cl)cc3C2)c2ccccn2c1=O,0.63,–
O=C(O)c1cc(CN2CCc3cc(F)ccc3C2)c2ccccn2c1=O,0.78,–
O=C(O)c1cc(CN2CCc3cc(-c4ccncc4)ccc3C2)c2ccccn2c1=O,0.39,–
O=C(O)c1cc(CN2CCC(c3ccncn3)CC2)c2ccccn2c1=O,4.3,–
O=C(O)c1cc(CN2CCc3ncncc3C2)c2ccccn2c1=O,1.8,–
O=C(O)c1cc(CN2CCc3ccccc3C2c2ccncc2)c2ccccn2c1=O (stereo not drawn),0.053,fraction unbound [3]: 0.06; fraction unbound [4]: 0.04; concentration [7]: 1340 nM; Ratio [9]: 0.37; concentration [10]: 9780 nM; concentration [11]: 230 nM; Kp [12]: 0.14; Activity [18]: Active
O=C(O)c1cc(CN2CCC(c3ccc(F)cc3)CC2)c2ccccn2c1=O,1.7,–

# Further lines, with some results ahead:
IP [1] [µM],SMILES,other results
0.15,O=C(O)c1cc(CN2CCc3ccccc3C2c2ccccc2F)c2ccccn2c1=O (stereo not drawn),–
> 10,CSc1ccc2c(c1)CCN(Cc1cc(C(=O)O)c(=O)n3ccccc13)C2,–
> 100,CCOC(=O)C1Cc2ccccc2CN1Cc1cc(C(=O)O)c(=O)n2ccccc12 (stereo not drawn),–
0.91,O=C(O)c1cc(CN2CCC(c3cccc(Cl)c3)CC2)c2ccccn2c1=O,–
0.83,O=C(O)c1cc(CN2CCc3ncccc3C2)c2ccccn2c1=O,–
0.12,O=C(O)c1cc(CN2CCC(c3nc4ccccc4[nH]3)CC2)c2ccccn2c1=O,fraction unbound [3]: 0.23; fraction unbound [4]: 0.18; concentration [10]: 132 nM
0.78,O=C(O)c1cc(CN2CCC(n3cccn3)CC2)c2ccccn2c1=O,–
1.7,Cc1ccc(C2CCN(Cc3cc(C(=O)O)c(=O)n4ccccc34)CC2)cc1,Activity [2]: inactive; fraction unbound [3]: 0.11; fraction unbound [4]: 0.09; logD [5]: 2.97; Activity [6]: Active; concentration [7]: 5780 nM; Activity [8]: inactive; Ratio [9]: 0.7; concentration [10]: 915 nM; concentration [11]: 28 nM; Kp [12]: 6; concentration [13]: 31000 nM; Activity [14]: inactive; Ratio [15]: 0.37; Ratio [16]: 0.42; IP [17]: 760 nM
0.84,O=C(O)c1cc(CN2CCC(c3cccnc3F)CC2)c2ccccn2c1=O,–
0.46,O=C(O)c1cc(CN2CCC(c3ccc(C(F)(F)F)cc3)CC2)c2ccccn2c1=O,–
0.52,N#Cc1ccc(N2CCN(Cc3cc(C(=O)O)c(=O)n4ccccc34)CC2)cc1,Ratio [9]: 0.42
2.2,O=C(O)c1cc(CN2CCC(c3cccc(F)n3)CC2)c2ccccn2c1=O,–
0.08,O=C(O)c1cn(Cc2ccc3ccccc3c2)c2ccccc2c1=O,–
0.6,O=C(O)c1cc(CN2CCc3ccccc3C2c2cccs2)c2ccccn2c1=O (stereo not drawn),–
0.77,O=C(O)c1cc(CN2CCC(c3ccc(Cl)cc3)CC2)c2ccccn2c1=O,–
> 100,O=C(O)c1cc(CN2CCc3ccccc3C2C2CCCCC2)c2ccccn2c1=O (stereo not drawn),–
1.3,O=C(O)c1cc(CN2CCC(c3ccccc3)CC2)c2ccccn2c1=O,–
1.7,O=C(O)c1cc(CN2CCC(c3ccccc3F)CC2)c2ccccn2c1=O,–
1.7,O=C(O)c1cc(CN2CCc3ccccc3C2)c2ccccn2c1=O,–
0.34,CCOC(=O)C1c2ccccc2CCN1Cc1cc(C(=O)O)c(=O)n2ccccc12 (stereo not drawn),–
0.85,O=C(O)c1cc(CN2CCc3c(Cl)cccc3C2)c2ccccn2c1=O,–
